Assay results collected from several papers.
Sample: plasma

COc1ccc([C@@H]2CN(C(=O)[C@@H](O)CO)C[C@@]2(C)[C@@H](C)O)cc1OC1CN(c2ccc(C)cn2)C1 — AUC(0-t) (human; oral; 40 mg; single dose, healthy volunteers): 7650 ng·h/mL
Cc1ccc(C(=O)N(CCCN)[C@@H](c2oc3cc(Cl)ccc3c(=O)c2Cc2ccccc2)C(C)C)cc1 — AUC (human; intravenous; 4 mg/m²; single dose, patients, infusion): 5160 ng·h/mL
Cn1cc(-c2ccc(S(=O)(=O)[C@@H]3C[C@@H](C(=O)NC4(C#N)CC4)N(C(=O)C4(C(F)(F)F)CC4)C3)c(C(F)(F)F)c2)cn1 — AUC(0-inf) (human; oral; 300 mg; single dose, fasted, healthy volunteers): 21000 ng·h/mL
CCc1nc2c(C)cc(N3CCN(CC(=O)N4CC(O)C4)CC3)cn2c1N(C)c1nc(-c2ccc(F)cc2)c(C#N)s1 — AUC(0-inf) (human; oral; 150 mg; single dose, fed, healthy volunteers): 6700 ng·h/mL
COc1cc(C(=O)NC2CCN(C)CC2)c(F)cc1Nc1ncc(C(F)(F)F)c(Oc2cccc3c2C(=O)N(C)C3)n1 — AUC (human; oral; 300 mg; multiple doses, once daily, steady state, patients): 79.6 µM·h
CO[C@H]1CC[C@H](N2C(=O)CNc3ncc(-c4ccc(C(C)(C)O)nc4)nc32)CC1 — AUC(0-t) (human; oral; 60 mg; multiple doses, patients): 2950 ng·h/mL
CC(C)(O)c1ccccc1-c1ccc2[nH]c(/C=C/c3ccc(C(F)(F)F)cc3)nc2c1 — AUC(0-t) (male human; oral; 225 mg; single dose, fasted, healthy volunteers): 27900 ng·h/mL
CC(C)n1cc(C#N)c2cc(-n3cc(C(=O)O)cn3)ccc21 — AUC(0-inf) (human; oral; 100 mg; single dose, fasted, healthy volunteers): 19600 ng·h/mL
COCCOc1cnc2ccn([C@H](C)c3nnc4c(F)cc(-c5cnn(C)c5)cn34)c(=O)c2c1 — AUC(0-t) (human; oral; 300 mg; multiple doses, once daily, patients): 55900 ng·h/mL
Cn1c(=O)oc2ccc(-c3ccc(C[C@@H](C#N)NC(=O)[C@@H]4CNCCCO4)cc3)cc21 — AUC (male human; oral; 15 mg; single dose, healthy volunteers): 4.17 µM·h
CS(=O)(=O)CCC#N — AUC (human; oral; 100 mg; multiple doses, once daily): 70300 ng·h/mL
